In ChEMBL document CHEMBL1127293, “Mobilization of iron by chiral and achiral anionic 3-hydroxypyrid-4-ones” (1994) one finds Treatment period, urinary iron excretion and biliary iron excretion data, which are given here for ten compounds.

For assay [1], the system named is Rattus norvegicus. Briefly: Urinary iron excretion was measured after giving oral dose of 1 mmol/kg during treatment period in rat. It counts as functional, Urine. The method, boiled down:
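Female Sprague-Dawley rats as own controls; under ether anesthesia at about 6 p.m., gavage of 1 mL Millipore water (control period) or chelator solution, 1 mL per 200 g rat. Urine collected 15 h overnight in metabolic cages separating feces, tap water ad libitum. Iron by atomic absorption at 248.3 nm; significance p ≤ 0.05.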

Assay [2] concerns Rattus norvegicus. In words: Biliary excretion of iron was measured after giving intravenous dose of 0.2 mmol/kg during treatment period in rat. Format: functional. The method, boiled down:
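Female Sprague-Dawley rats, previously untreated, served as their own controls. Biliary iron collected 0.5 h for control, then 2 h after tail-vein injection (warm-water tail passage beforehand) under anesthesia; animals recovered between periods and were kept in metabolic cages with free tap water. Iron measured by atomic absorption at 248.3 nm; rate as μg Fe/h.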

In the case of `Cc1c(O)c(=O)ccn1[C@@H](C)C(=O)O`, the Treatment period in assay [1] was determined as 3840; in assay [2], 6240.

Compound `Cc1c(O)c(=O)ccn1C(CCC(=O)O)C(=O)O` (stereo not given) yielded a urinary iron excretion in assay [1] of 170 µg/15 h. The compound also came in with a biliary iron excretion in assay [2] of 1150 µg/h.

Compound `Cc1c(O)c(=O)ccn1C(CC(C)C)C(=O)O` (stereo not given) registered a urinary iron excretion in assay [1] of 8550 µg/15 h. In assay [2], this compound displayed a biliary iron excretion of 11600 µg/h.

In assay [1], `Cc1c(O)c(=O)ccn1-c1ccc(C(=O)O)cc1` returned a urinary iron excretion of 1110 µg/15 h. This compound also returned a biliary iron excretion in assay [2] of 9390 µg/h.

`Cc1c(O)c(=O)ccn1Cc1ccc(C(=O)O)cc1` showed a urinary iron excretion in assay [1] of 1550 µg/15 h. In assay [2], the biliary iron excretion was 13700 µg/h.

As to `Cc1c(O)c(=O)ccn1[C@H](C)C(=O)O`, the Treatment period was determined as 4010 in assay [1] and 4580 in assay [2].

On to `Cc1c(O)c(=O)ccn1C(Cc1ccccc1)C(=O)O` (stereo not given), for which, in assay [1], the urinary iron excretion stood at 1280 µg/15 h. In assay [2], the biliary iron excretion came to 8300 µg/h.

In turn, `Cc1c(O)c(=O)ccn1C` [DEFERIPRONE] yielded a urinary iron excretion in assay [1] of 17300 µg/15 h. The same compound showed a biliary iron excretion in assay [2] of 4810 µg/h.

For the compound `CSCCC(C(=O)O)n1ccc(=O)c(O)c1C` (stereo not given), in assay [1], the urinary iron excretion was 1740 µg/15 h. In addition, the biliary iron excretion in assay [2] is 12700 µg/h.

In turn, `Cc1c(O)c(=O)ccn1C(CO)C(=O)O` (stereo not given) returned a urinary iron excretion in assay [1] of 1790 µg/15 h. The compound further had a biliary iron excretion in assay [2] of 4180 µg/h.
